Screening results as filed in PubChem BioAssay.
Most compounds without a hit are left out; they make up all but 4.3% or so of the library.
STAT1 inh: STAT1 signaling inhibition; NIH 3T3 STAT1-luciferase reporter, IFN-gamma, luminescence; inhibition, % at 5.5 µM; 200,000 compounds, 0.35% hits;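 active = inhibition above a set limit, the mean inhibition across all tested compounds plus 3 SD, cut at about 34% in these data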;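 note: 0% = IFN-gamma with DMSO and 100% = IFN-gamma with 300 µM nifuroxazide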
STAT3 act: increases IL-6 driven STAT3 reporter signal; activation (% of control), % at 5.6 µM; U3A cells, IL-6 STAT3-luciferase reporter, luminescence; 100% = signal with IL-6 EC80 alone; 190,000 compounds, 0.91% hits;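 active = activation above the screen-wide mean of compound activation plus 3 SD, cut at about 130% in these data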;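 note: 0% = background luminescence of wells with medium and substrate only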
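system = STAT3-luciferase reporter U3A cells | reagent = IL-6 stimulus at 33 ng/mL final | timing = 1 h compound pre-exposure, 6 h IL-6 stimulation, 37 °C | measured by = luminescence | evaluation = % activation versus median of IL-6-stimulated wells | control set = IL-6-only wells as 100% reference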
STAT1 act: increases IFN-gamma driven STAT1 reporter signal; NIH 3T3 STAT1-luciferase reporter, luminescence; 100% = IFN-gamma alone, no compound; activation (% of control), % at 5.5 µM; 200,000 compounds, 2.6% hits;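 active = activation above the screen-wide mean activation plus 3 SD, cut at about 130% in these data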;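 note: raw ratio to IFN-gamma control signal so 100% means no change and 0% no light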
STAT3 blocker: reduces IL-6 driven STAT3 reporter signal. AID 862. 190,000 compounds, 0.89% hits. U3A cells, IL-6 STAT3-luciferase reporter, luminescence; host cell line lacks STAT1. inhibition, % at 5.5 µM;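 active = inhibition above the mean inhibition across all screened compounds plus 3 SD, cut at about 44% in these data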;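 note: 0% = DMSO only wells and 100% = 100 µM nifuroxazide control wells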
STAT1 act conf: confirmation of STAT1 signaling activators. shares compounds with STAT1 act. NIH 3T3 STAT1-luciferase reporter, IFN-gamma potentiation, luminescence; 100% = IFN-gamma EC80 alone, no compound. activation (% of control), % at 5.7 µM. 1,200 compounds, 97% hits;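 active = activation above a set limit carried over from the earlier primary STAT1 screen, cut at about 140% in these data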;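 note: simple ratio to median IFN-gamma plus DMSO wells so 0% means no light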
NFkB act: activates NF-kappaB, counter-screen to STAT1 activators; shares compounds with STAT1 act; HEK293T NF-kB luciferase reporter, TNF-alpha stimulated, luminescence; 100% = TNF-alpha with vehicle only; activation (% of control), % at 5.7 µM; 1,200 compounds, 43% hits; AID 1306;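 active = activation above the mean of solvent-only control wells plus 3 SD, set per campaign, cut at about 130% in these data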;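 note: TNF-alpha given at a submaximal dose yielding about 80% of full reporter signal; values are well signal over median control so 100% means no change and 0% no light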
STAT3 act STAT1c: human STAT3 activation in STAT1 activator counter-screen; shares compounds with STAT1 act; U3A cells STAT3-luciferase reporter, IL-6, luminescence; cells lack STAT1; 100 = IL-6 alone, no compound effect; activation (% of control), % at 5.7 µM; 1,200 compounds, 46% hits; AID 1316;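 active = activation above the solvent-only control well mean plus 3 SD, set per plate batch, cut at about 110% in these data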;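 note: 0% = no luminescence and 100% = median IL-6 plus DMSO wells; higher means more STAT3 reporter activation so hits are non-selective activators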
* marks the source's active call; other numbers are inactive results; nt = not tested or not shown.

SMILES	STAT1 inh	STAT3 act	STAT1 act	STAT3 blocker	STAT1 act conf	NFkB act	STAT3 act STAT1c
Cc1ccc(/C=C/C(=O)Nc2ccccc2C(N)=O)cc1	-60	75	152*	33	180*	112	88
C/C(=N\NC(=O)c1nn(C)c(C)c1Br)c1ccc(NC(=O)c2ccccc2F)cc1	-62	80	156*	26	123	118	89
O=C(/C=C\Nc1ccc(Br)cc1)c1cccnc1	-70	91	162*	14	198*	117	90
Cc1c(Nc2cc(Cl)c3nonc3c2[N+](=O)[O-])c(=O)n(-c2ccccc2)n1C	-302	97	376*	6	159*	113	103
Brc1csc(/C=N/Nc2nc3ccccc3s2)c1	-101	114	190*	-14	248*	149*	134*
Cc1ccc(S(=O)(=O)NCC(=O)NCc2ccncc2)cc1	0	108	97	-7	nt	nt	nt
Cc1ccc(NC(=O)c2ccc3c(c2)C(=O)N(CC2CCCO2)C3=O)cc1C (stereo unspecified)	-27	113	122	-13	nt	nt	nt
CCOc1ccc2nc(NC(=O)Nc3ccccc3)sc2c1	-59	91	155*	16	224*	139*	115*
Cc1ccc(C)c(NC(=O)c2c(Cl)nc3ccccn23)c1	-11	83	108	26	nt	nt	nt
COc1ccccc1/C=C/C(=O)Nc1ccc2c(c1)OCCO2	-89	96	179*	4	238*	124	105
Cc1ccc(-n2nnc(-c3ccnc4ccccc34)n2)cc1	-58	nt	156*	nt	183*	136*	104
c1ccc2c(c1)Cn1c-2nc2ccccc21	-64	68	158*	40	189*	129	95
CC1CCc2cc(F)ccc2N1C(=O)CCl (stereo unspecified)	24	102	77	10	nt	nt	nt
Cc1ccc(OCC(=O)Nc2ccccc2[N+](=O)[O-])c(Br)c1	-66	112	160*	0	202*	135*	109
CCCCn1c(SCC(=O)Nc2cc(C(F)(F)F)cc(C(F)(F)F)c2)nnc1C(CC)N(C)C (stereo unspecified)	0	103	102	-7	nt	nt	nt
O=C(c1ccccc1)N1CCCCCC1	3	87	97	22	nt	nt	nt
COCCSc1ccccc1C(=O)NCc1cccnc1	-1	98	99	7	nt	nt	nt
CN1CCN(C2=C(Cl)C(=O)N(c3ccc(Cl)cc3)C2=O)CC1	1	97	98	9	nt	nt	nt
Cn1cc(Cl)c(C(=O)Nc2cccc(Cl)c2Cl)n1	-21	100	119	2	nt	nt	nt
CCOC(=O)c1cnc(SCc2ccccc2)nc1N	-69	96	158*	6	212*	135*	109
O=C(COc1ccccc1)Nc1ccncc1	9	98	90	6	nt	nt	nt
Cc1c(Br)c([N+](=O)[O-])nn1CC(=O)Nc1c(C)n(C)n(-c2ccccc2)c1=O	-3	99	102	0	nt	nt	nt
CCCCCNc1nc(-c2ccccc2)cs1	-51	83	153*	20	177*	125	100
COc1ccc(C(=O)NC(=S)N2CCCc3ccccc32)cc1OC	-5	91	103	17	nt	nt	nt
Cc1cc(Oc2cc(N)cc([N+](=O)[O-])c2)ccc1Cl	-11	109	110	-10	nt	nt	nt
SMILES	STAT1 inh	STAT3 act	STAT1 act	STAT3 blocker	STAT1 act conf	NFkB act	STAT3 act STAT1c
O=[N+]([O-])c1ccccc1OCc1nc(-c2cccs2)no1	-87	109	180*	-2	226*	142*	122*
O=C(Cc1nc2ccccc2[nH]c1=O)c1ccccc1	-84	129	175*	-25	196*	123	155*
O=C(Nc1cccc(Cl)c1)ON=C1c2ccccc2-c2ccccc21	9	111	92	-5	nt	nt	nt
C(=N\Nc1nc2ccccc2s1)/c1ccc2c(c1)OCO2	-119	118	209*	-27	272*	123	124*
CC(C)C(NC(=O)OCc1ccccc1)C(=O)NC1CCCCC1 (stereo unspecified)	2	89	98	13	nt	nt	nt
COc1cc(CNc2ncn[nH]2)ccc1OCc1cccc(C)c1	-32	111	128	0	nt	nt	nt
CCNc1nc(N)nc(-c2cc(Cl)ccc2O)n1	-104	77	196*	29	288*	145*	167*
COc1ccccc1/C=C/C=N/NC(=O)c1cnccn1	-22	92	118	12	nt	nt	nt
Cc1cc(C(=O)CSc2nnnn2C)c(C)n1CCc1ccc(F)cc1	-3	100	103	7	nt	nt	nt
Cc1ccc2nc(SCC(=O)Nc3ccc(F)c([N+](=O)[O-])c3)[nH]c2c1	7	98	94	0	nt	nt	nt
Cn1cc(C(CC(=O)O)C(=O)O)c2ccccc21 (stereo unspecified)	12	126	89	-22	nt	nt	nt
CCOc1cc(-c2nc(C)c(C(C)=O)n2O)ccc1OCC(=O)Nc1cccc(C)c1	11	90	89	18	nt	nt	nt
O=C(Nc1ccc(N2CCCC2)cc1)c1ccc(Br)o1	-72	87	166*	19	217*	134*	103
CS(=O)(=O)N1CCN(c2ccc(NC(=O)c3ccc([N+](=O)[O-])o3)cc2)CC1	-67	90	160*	22	98	112	89
CCOC(=O)/C(C#N)=C\C=C1C=CN(C)C=C1	-59	105	154*	-2	162*	123	115*
Cc1ccccc1NC(=S)NCCc1ccccc1	-1	97	101	11	nt	nt	nt
O=C(CSc1nc2[nH]ncc2c(=O)[nH]1)Nc1ccccc1	-2	99	100	6	nt	nt	nt
COc1ccc(-n2cc(C(=O)O)c(=O)cc2C)cc1	4	108	95	-6	nt	nt	nt
O=C(NCCc1ccccc1)C(=O)NCc1ccncc1	-4	100	104	-1	nt	nt	nt
O=C1OC(Cc2ccccn2)C(O)=C1C1=NCCCCN1 (stereo unspecified)	-58	103	152*	-3	151*	115	114*
Cc1cccc(NC(=O)Nc2cc(C)cc(C)n2)c1	-74	88	169*	22	193*	121	100
Cc1ccnc(NC(=O)C(C)n2cc([N+](=O)[O-])cn2)c1 (stereo unspecified)	1	96	99	11	nt	nt	nt
O=C(CSc1nc2ccccc2o1)Nc1nccs1	-1	94	100	12	nt	nt	nt
O=C(CNC(=S)N(Cc1ccccc1F)C1CCCCC1)NCC1CCCO1 (stereo unspecified)	-4	101	102	0	nt	nt	nt
